The list is not random: actives were taken first. Their share in the collection is about 2.8%.
pCIP destab – lowers stability of the mouse p/CIP coactivator protein. F442A p/CIP-EGFP cells, EGFP fluorescence, 16 h. decrease of EGFP signal, % at 10 µM. 0.01% of 290,000 active;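 active = EGFP signal decrease of at least 30% at 10 µM or well 3 SD below plate mean, unless failing retest; inactive = the rest, including hits failing retest or dose response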
T cruzi repl – blocks replication of Trypanosoma cruzi; 1.4% of 300,000 active; inhibition, % (test concentration not listed); T. cruzi beta-gal in NIH3T3, luminescence, 90 h;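 active = mean inhibition across valid replicates above about 55%, limit read from the data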;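 also: signal also drops with host cell toxicity which is not excluded here; higher percent means less beta-gal luminescence so fewer parasites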
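System: NIH/3T3 fibroblasts plus reporter T. cruzi. Medium: DMEM plus 2% FBS. Probe or stimulus: 5000 reporter trypomastigotes per well. Compound: single 50 nL compound addition per well in DMSO. Incubation: co-culture of at least 90 h after 3 h attachment. Detection: GalScreen β-gal luminescence, detergent lysis, 60 min. Evaluation: parasite load inhibition, %.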
PP1 counter – PP1-alpha (human) inhibition in PP5 counter-screen; P62136; purified PP1alpha, OMFP fluorescence; AID 2235; inhibition, % at 6.7 µM; 0.9% of 320,000 active;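 active = inhibition above the mean inhibition of all tested compounds plus 3 SD, computed separately for each screening campaign, cut at about 15% in these data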
AI-2 QS modul – modulates the Vibrio harveyi AI-2 quorum sensing system; 0.4% of 300,000 active; Vibrio harveyi JMH597 AI-2 luminescence/OD600 ratio, 9 h; active compounds read low; strain lacks LuxN and CqsS sensors; 0 = neutral-control median; activity change, % at 7.5 µM; in the data active = activity change below about -75%, passing the limit was not always enough;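 also: luminescence divided by OD600 gain over 9 h not by final OD600 alone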
UBC13 polyUb – blocks human UBC13 polyubiquitin chain formation. inhibition, % at 20 µM. 0.47% of 330,000 active. P61088. AID 485273. TR-FRET; in the data active = inhibition above about 45%, passing the limit was not always enough
PP1 inh confirm – confirmation of human PP1 phosphatase inhibitors; 52% of 1,900 active; purified PP1alpha, OMFP substrate fluorescence; shares compounds with PP1 counter; inhibition, % at 6.7 µM; AID 2358;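 active = mean PP1 inhibition above a set limit taken from the earlier primary screen, cut at about 15% in these data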
PP5 counter – inhibits human PP5 phosphatase in PP1 counter-screen | purified PP5c, OMFP fluorescence | shares compounds with PP1 counter | inhibition, % at 6.7 µM | AID 2360 | 4% of 1,900 active;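 active = mean PP5 inhibition over triplicate wells above about 9.5% taken from the earlier PP1 screen, limit read from the data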
Target sequence (P53041 whole entry, looked up): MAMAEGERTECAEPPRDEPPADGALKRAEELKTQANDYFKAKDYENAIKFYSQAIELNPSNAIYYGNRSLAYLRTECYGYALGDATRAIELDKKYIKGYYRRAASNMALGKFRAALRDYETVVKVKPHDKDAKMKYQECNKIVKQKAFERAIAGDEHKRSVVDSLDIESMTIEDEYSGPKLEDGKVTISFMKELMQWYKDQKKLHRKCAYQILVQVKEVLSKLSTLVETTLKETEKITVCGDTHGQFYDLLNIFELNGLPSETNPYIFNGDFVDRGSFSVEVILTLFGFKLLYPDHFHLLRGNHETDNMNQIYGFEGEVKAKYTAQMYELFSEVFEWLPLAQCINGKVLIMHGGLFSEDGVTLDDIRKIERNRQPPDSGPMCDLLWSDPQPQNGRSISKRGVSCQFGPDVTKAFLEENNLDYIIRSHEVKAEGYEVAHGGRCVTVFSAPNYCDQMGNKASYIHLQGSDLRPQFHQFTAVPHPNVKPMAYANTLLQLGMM
A number is an active result; - = inactive; . = not tested or not shown.

SMILES	pCIP destab	T cruzi repl	PP1 counter	AI-2 QS modul	UBC13 polyUb	PP1 inh confirm	PP5 counter
O=C(N1CCN(c2ncccn2)CC1)C12CC3CC(CC(C3)C1)C2	.	-	-	-	-	.	.
CCOc1ccc(NS(=O)(=O)c2coc(C(N)=O)c2)cc1	-	-	-	-	-	.	.
CN(CCc1nc2ccc(Cl)cc2[nH]1)Cc1nc(CC2CC2)no1	-	-	-	-	-	.	.
CCC(=O)N1C(C(=O)O)CSC1c1ccc(OC)cc1 (stereo unspecified)	-	-	31	-	-	-	-
Cc1ccc(C)c(-c2nnc(NC(=O)COc3ccccc3)o2)c1	.	-	22	-	-	21	-
Cc1ccc(NC(=O)Nc2ccccc2)cc1[N+](=O)[O-]	-	-	-	-	-	.	.
COC(=O)c1c(NC(=O)c2cccc(N3C(=O)CCC3=O)c2)sc2c1CCN(C(C)=O)C2	-	-	-	-	-	.	.
COc1ccc(Cc2nnc(NC(=O)Nc3cccc(OC)c3)s2)cc1	-	-	18	-	-	15	-
CCOc1cc(/C=C2\SC(=Nc3ccc(CC)cc3)NC2=O)ccc1OCC(=O)O	-	-	22	-	-	-	-
CCOc1ccc2nc3cc(NCc4ccc(OC)cc4)ccc3c(N)c2c1	-	-	65	-	-	16	38
N=c1n(CCN2CCCCC2)c2ccccc2n1CC(=O)c1ccc(Cl)c(Cl)c1	-	-	27	-	-	-	-
O=C(CN1C(=O)C2C3CC(C(Br)C3Br)C2C1=O)Nc1ccc(C(=O)O)cc1 (stereo unspecified)	-	-	-	-	-	.	.
COc1ccc(CNC(=O)Nc2ccc(C)cc2C)cc1	-	-	-	-	-	.	.
COc1ccc2[nH]c3c(c2c1)CCn1c-3nc2ccccc2c1=O	-	.	26	-	-	22	-
Brc1ccc(CSc2ccc3nnc(-c4ccccn4)n3n2)cc1	-	-	26.5	-	-	19.8	-
Clc1ccc(SCc2cc(N3CCOCC3)nc(-c3ccccn3)n2)cc1	-	60	24	-	-	32	-
O=C(CSc1nc2ccc(Nc3nc(N4CCCC4)nc(N4CCCC4)n3)cc2s1)NCc1ccco1	-	-	18.9	-	-	-	-
O=C(NCc1ccc2c(c1)OCO2)C12CN(Cc3ccccc3)CC1C(c1cccc([N+](=O)[O-])c1)=NO2 (stereo unspecified)	-	-	25.3	-	-	-	-
CC(OC(=O)c1cc[n+]([O-])cc1)C(=O)NCc1ccccc1 (stereo unspecified)	.	-	-	-	-	.	.
OCC[C@H]1C[C@@H](O)[C@H](O)[C@@]2(Cc3ccccc3CO2)O1	.	.	-	.	-	.	.
CC(c1nnc(SCC(=O)N(C)C2CCS(=O)(=O)C2)n1-c1ccccc1)N(C)C (stereo unspecified)	.	.	-	.	-	.	.
O=C(NCc1ccc2c(c1)OCO2)C(=O)Nc1cc2c3c(c1)CC(=O)N3CCC2	.	-	-	-	-	.	.
Cc1ccc(NC(=O)/C(C#N)=C/c2cn(CC(=O)NCc3ccco3)c3ccccc23)cc1C	-	-	31.8	-	-	31.0	-
COc1ccccc1CCC(=O)OCC(=O)c1c(N)n(CC(C)C)c(=O)n(C)c1=O	.	-	82.8	-	-	-	-
CC(=O)[C@@]1(O)CCC2C3CC[C@H]4C[C@@H](O)CC[C@]4(C)C3CC[C@@]21C (stereo partly specified)	.	.	.	.	-	.	.
SMILES	pCIP destab	T cruzi repl	PP1 counter	AI-2 QS modul	UBC13 polyUb	PP1 inh confirm	PP5 counter
N#Cc1ccc(NC(=O)Nc2cccc(C#N)c2)cc1	-	-	.	-	.	.	.
COc1ccc(C(CNC(=O)c2ccc(-c3cccc(C(F)(F)F)c3)o2)N2CCOCC2)cc1 (stereo unspecified)	.	-	-	-	-	.	.
CC(C)OCc1c(C(=O)Nc2nccs2)oc2ccccc12	-	-	-	-	-	.	.
COc1cc(C(=O)OCC(=O)N(CC(C)C)C2CCS(=O)(=O)C2)cc(OC)c1C (stereo unspecified)	.	.	-	.	-	.	.
CCN(CC(=O)Nc1c(F)cccc1F)C(=O)/C=C/c1ccc2ccccc2n1	.	-	22	-	-	-	-
COC(=O)C1CCCCN1C(=O)c1cc(COc2cccc3cccnc23)on1 (stereo unspecified)	-	-	-	-	-	.	.
